According to paper PMC3478735 (ACS Nano, 2012):

Tests used:
HeLa cells [1] = experiment: Endosomal escape, codelivery of Calcein, fluorescence microscopy; type: cell-based, human
Method in brief: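 HeLa cells plated 48 h ahead to ≥70% confluence. Calcein 0.25 mM added alone or with nanocomplexes (100 nM siRNA) in DMEM + 10% bovine serum, 1 h, 37 °C. Cells washed three times in PBS and imaged live (FITC filter). Cells with diffuse cytoplasmic fluorescence counted in ≥8 random fields, normalised to total cells (500–800 per carrier per experiment), reported as mean % per field.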

HeLa cells [2] = experiment: Uptake of myr-TP-LyP-1 nanocomplexes in the presence of endocytosis inhibitors; type: cell-based, human; settings: inhibitor 1 h at 37 °C, then nanocomplexes (2 μM peptide, 100 nM siRNA) 1 h, flow cytometry
Method in brief: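 HeLa cells at ~70% confluence. Small-molecule inhibitors applied 1 h at 37 °C. Then nanocomplexes of labelled peptide (2 μM) with GFP siRNA (100 nM) added for a further 1 h at 37 °C. Cells washed three times with cold PBS, trypsinised, and uptake read by flow cytometry.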

`C[C@@H](O)[C@@H]1NC(=O)[C@H](CCCNC(=N)N)NC(=O)[C@H](CCCCN)NC(=O)[C@H](CC(N)=O)NC(=O)CNC(=O)[C@@H](N)CSSC[C@@H](C(=O)O)NC(=O)CNC(=O)[C@H](CCCNC(=N)N)NC1=O` [LyP-1] was tested, and the “endosomal escape” value (HeLa cells [1]) was “little or no endosomal escape”.
For `CCCCCCCCCC(=O)NC(CN1CCOCC1)C(O)c1ccccc1` (stereo not shown) [PDMP], the “uptake of myr-TP-LyP-1 nanocomplexes in the presence of the inhibitor” value (shortened to “uptake … of the inhibitor”) (HeLa cells [2]) was “significantly decreased”.
In the case of `N=C(N)NC(=O)c1nc(Cl)c(N)nc1N` [amiloride], the “uptake … of the inhibitor” value (HeLa cells [2]) is reported as “significantly decreased”.
With `OCC1OC(O)CC(O)C1O` (stereo not shown) [deoxyglucose] the “uptake … of the inhibitor” value (HeLa cells [2]) was “significantly decreased”.
